pIC50: −log10 of the molar value.
Assays:
[1] = test system: mouse macrophage cell line (RAW 264.7); conditions: RAW 264.7, 48 h, MTT
InhA enzyme = InhA enzyme (Mycobacterium tuberculosis, UniProt P9WGR1); assay: InhA enzyme inhibition assay; assay type: biochemical, M. tuberculosis; conditions: for inhibition at 50 µM: read-out: % inhibition InhA at 50 μM of inhibitor
A549 cell line = assay: MTT-based cytotoxicity on lung cancer cell line; set-up: species or system human
How it was run: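 A549 lung cancer cells were exposed to test compounds for 24 h, with cisplatin as the reference. Viability was measured by MTT: viable cells reduce the dye to formazan crystals, which are dissolved in solvent and read at 570 nm. IC50 is the half-maximal inhibitory concentration.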

[2] = test system: Mycobacterium tuberculosis H37Rv; assay: Microplate alamar blue assay; assay type: cell-based; conditions: MABA, 7 days, unit as printed mg mL^−1

Sequence of InhA enzyme (P9WGR1 whole entry, looked up): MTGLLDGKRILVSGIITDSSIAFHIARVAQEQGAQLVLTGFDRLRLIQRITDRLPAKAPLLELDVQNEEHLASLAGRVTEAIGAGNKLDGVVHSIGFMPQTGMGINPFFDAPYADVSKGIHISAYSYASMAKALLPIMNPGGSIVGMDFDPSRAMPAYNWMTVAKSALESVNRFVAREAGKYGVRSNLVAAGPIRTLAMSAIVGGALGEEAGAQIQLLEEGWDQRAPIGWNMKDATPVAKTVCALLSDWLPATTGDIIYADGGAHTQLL

Row | Molecule | % Toxicity at 25 μg mL^−1 [1] [%] | inhibition at 50 µM (InhA enzyme) [%] | pIC50 (A549 cell line; Homo sapiens, A549) | also measured
1 | CC(C)c1ccc(C=CC(=O)c2ccc(-n3cccc3)cc2)cc1 [Compound 3k, 1-(4-(1H-Pyrrol-1-yl)phenyl)-3-(4-isopropylphenyl)prop-2-en-1-one] | 30.1 | 36 |  | 
2 | CC(C)c1ccc(-c2cc(-c3ccc(-n4cccc4)cc3)nc(N)n2)cc1 [Compound 4k, 4-(4-(1H-Pyrrol-1-yl)phenyl)-6-(4-isopropylphenyl)pyrimidin-2-amine] | 28.90 | 10 | 3.91 | 
3 | COc1ccc(-c2cc(-c3ccc(-n4cccc4)cc3)nc(N)n2)cc1 [Compound 4g, 4-(4-(1H-Pyrrol-1-yl)phenyl)-6-(4-methoxyphenyl)pyrimidin-2-amine] | 19.09 | 36 | 4.31 | 
4 | N.N.[Cl][Pt][Cl] [Cisplatin, reference compound] |  |  |  | pIC50 (A549 cell line; A549, MTT): 5.00
5 | 1-(4-(1H-Pyrrol-1-yl)phenyl)-6-(4-(dimethyl amino)phenyl)hexa-2,5-dien-1-one [Compound 3v] |  |  |  | MIC values [2]: 25 mg/mL
6 | 1-(4-(1H-Pyrrol-1-yl)phenyl)-6-phenylhexa-2,5-dien-1-one [Compound 3r] |  |  |  | MIC values [2]: >25 mg/mL
7 | O=C(C=Cc1cccs1)c1ccc(-n2cccc2)cc1 [Compound 3l, 1-(4-(1H-Pyrrol-1-yl)phenyl)-3-(thiophen-2-yl)prop-2-en-1-one] | 26.6 | 36 |  | 
8 | COc1ccc(-c2cc(-c3ccc(-n4cccc4)cc3)nc(N)n2)c(OC)c1 [Compound 4c, 4-(4-(1H-Pyrrol-1-yl)phenyl)-6-(2,4-dimethoxyphenyl)pyrimidin-2-amine] | 25.80 | 16 | 4.26 | 
9 | COc1cccc(-c2cc(-c3ccc(-n4cccc4)cc3)nc(N)n2)c1O [Compound 4u, 2-(6-(4-(1H-Pyrrol-1-yl)phenyl)-2-aminopyrimidin-4-yl)-6-methoxyphenol] | 19.10 | < 5 |  | % inhibition InhA at 50 μM of inhibitor (InhA enzyme; 50 μM inhibitor): no inhibition
10 | 4-(4-(1H-Pyrrol-1-yl)phenyl)-6-(furan-3-yl)pyrimidin-2-amine [Compound 4b] |  |  |  | MIC values [2]: 25 mg/mL
11 | Nc1nc(-c2ccc(-n3cccc3)cc2)cc(-c2ccc(Cl)cc2Cl)n1 [Compound 4h, 4-(4-(1H-Pyrrol-1-yl)phenyl)-6-(2,4-dichlorophenyl)pyrimidin-2-amine] | 26.80 | < 5 | 3.98 | 

From paper PMC12278818 (RSC Advances, 2025)
